The text below walks through data of ChEMBL document CHEMBL1157795, “Structure-activity relationship of an ozonide carboxylic acid (OZ78) against Fasciola hepatica” (2010).

The test system of assay [1] is Fasciola hepatica. Description: Antiparasitic activity against Fasciola hepatica infected in rat assessed as reduction in worm burden at 100 mg/kg, po administered as single dose measured after 6 days post treatment. Format: functional. Also noted: scale not given: the % may be the effect or the level left. A digest of the protocol:
(§1)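 Female Wistar rats (~100 g) infected with ~20 F. hepatica metacercariae each; at 8 weeks post-infection given a single 100 mg/kg oral dose as suspension in 7% (v/v) Tween 80 / 3% (v/v) EtOH. Killed by CO2 on day 6 post-treatment; adult flukes recovered from bile ducts and livers. Mean total worm burden compared with untreated controls; cures scored; Kruskal-Wallis test, 5% level.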

The subject of assay [2] is Fasciola hepatica. Description: Antiparasitic activity against Fasciola hepatica infected in rat assessed as induction of cure at 100 mg/kg, po administered as single dose measured after 6 days post. Format: functional, organism-based. Also noted: dose 100 mg/kg. A digest of the protocol: as §1
The test system of assay [3] is Fasciola hepatica. Briefly: Antiparasitic activity against Fasciola hepatica infected in rat assessed as reduction in worm burden at 50 mg/kg, po administered as single dose measured after 6 days post treatment. Format: functional. More on the design: scale not given: the % may be the effect or the level left. Put shortly: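 Female Wistar rats (~100 g), each infected with ~20 F. hepatica metacercariae, dosed orally once at 8 weeks post-infection with 50 mg/kg suspended in 7% (v/v) Tween 80 plus 3% (v/v) EtOH. Day 6 after treatment: CO2 sacrifice, adult flukes counted from bile ducts and liver. Worm burden reduction versus untreated control rats (mean totals); Kruskal-Wallis significance.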

Molecules are shown by their SMILES. Activity calls are given as the source filed them. No cut-off for these calls is given here.

Consider `COC(=O)C[C@H]1CC[C@]2(CC1)OO[C@]1(O2)C2CC3CC(C2)CC1C3`, for which the Activity in the assay with Fasciola hepatica [1] is 99%.
On the same count and under the same terms, the value for `O=C(O)C[C@H]1CC[C@]2(CC1)OO[C@]1(O2)C2CC3CC1CC(C2)C3F` (some centres not stated) was 76%.
As for `CS(=O)(=O)NC(=O)C[C@H]1CC[C@]2(CC1)OO[C@]1(O2)C2CC3CC(C2)CC1C3`, the outcome in the assay with Fasciola hepatica [2] was Active. In the assay with Fasciola hepatica [1], the Activity came out at 100%.
In the case of `O=C(C[C@H]1CC[C@]2(CC1)OO[C@]1(O2)C2CC3CC(C2)CC1C3)N1CCNCC1`, in the assay on Fasciola hepatica [2], the outcome was inactive. Moreover, in the assay on Fasciola hepatica [1], the Activity was determined as 0%.
For `O=C(O)CC[C@H]1CC[C@]2(CC1)OO[C@]1(O2)C2CC3CC(C2)CC1C3`, in that order: “inactive” and 14%.
For `O=C(O)C[C@H]1CC[C@]2(CC1)OO[C@]1(O2)C2CC3CC1CC(C2)C3(F)F`, in that order: “inactive” and 80%.
Regarding `O=C(C[C@H]1CC[C@]2(CC1)OO[C@]1(O2)C2CC3CC(C2)CC1C3)NO`, the outcome in the assay with Fasciola hepatica [2] was inactive. Moreover, in the assay with Fasciola hepatica [1], the Activity came out at 34%.
As for `O=C(C[C@H]1CC[C@]2(CC1)OO[C@]1(O2)C2CC3CC(C2)CC1C3)NCCS(=O)(=O)[O-].[Na+]`, the result in the assay on Fasciola hepatica [2] was inactive. Moreover, the Activity in the assay with Fasciola hepatica [1] is recorded as 0%.
Turning to `O=C(O)C(C(=O)O)[C@H]1CC[C@]2(CC1)OO[C@]1(O2)C2CC3CC(C2)CC1C3`, the outcome in the assay on Fasciola hepatica [2] was inactive. For the same compound, the Activity with Fasciola hepatica [1] is 0%.
Turning to `O=C(O)C[C@H]1CC[C@@]2(CC1)OO[C@@]1(O2)C2CC3CC(C2)CC1C3`, the Activity in the assay on Fasciola hepatica [1] was 95%.
As to `C[C@H]1[C@H](OC(=O)CCC(=O)O)O[C@@H]2O[C@@]3(C)CC[C@H]4[C@H](C)CC[C@@H]1[C@@]24OO3` [ARTESUNATE], the Activity in the assay on Fasciola hepatica [1] amounted to 30%.
In the case of `O=C(O)C(=O)NC[C@H]1CC[C@]2(CC1)OO[C@]1(O2)C2CC3CC(C2)CC1C3`, in the assay on Fasciola hepatica [2], the result was inactive. The Activity in the assay on Fasciola hepatica [1] is 14%.
Turning to `CCOP(=O)([O-])C[C@H]1CC[C@]2(CC1)OO[C@]1(O2)C2CC3CC(C2)CC1C3.[K+]`, the result in the assay on Fasciola hepatica [2] was inactive. In addition, the Activity in the assay with Fasciola hepatica [1] is on record as 16%.
In the case of `CCOC(=O)C[C@H]1CC[C@]2(CC1)OO[C@]1(O2)C2CC3CC(C2)CC1C3`, in the assay with Fasciola hepatica [3], the Activity came out at 36%.
Consider `NNC(=O)C[C@H]1CC[C@]2(CC1)OO[C@]1(O2)C2CC3CC(C2)CC1C3`, for which the outcome in the assay with Fasciola hepatica [2] was inactive. Also, the Activity in the assay with Fasciola hepatica [1] was 12%.
The corresponding values for `O=C(O)C[C@H]1CC[C@@]2(CC1)C[C@@]1(OO2)C2CC3CC(C2)CC1C3` are “inactive” and 7%.
For `O=C([O-])CN1CC[C@]2(CC1)OO[C@]1(O2)C2CC3CC(C2)CC1C3.[Na+]`, in that order: “inactive” and 0%.
As to `O=C(O)CNC(=O)C[C@H]1CC[C@]2(CC1)OO[C@]1(O2)C2CC3CC(C2)CC1C3`, the Activity in the assay with Fasciola hepatica [1] stood at 86%.
As to `O=C(O)C[C@H]1CC[C@]2(CC1)OO[C@]1(O2)C2CC3CC1C[C@@](F)(C3)C2`, the Activity in the assay on Fasciola hepatica [1] stood at 80%.
As to `O=C(O)C[C@H]1CC[C@]2(CC1)OO[C@]1(O2)C2CCCC1CCC2`, the result in the assay with Fasciola hepatica [2] was inactive. Further, the Activity with Fasciola hepatica [1] is 51%.
For `O=C(O)C[C@H]1CCCC[C@@]12OOC1(O2)C2CC3CC(C2)CC1C3` (some centres not stated), in that order: “inactive” and 46%.
For `O=C(O)C[C@H]1CC[C@]2(CC1)OO[C@]1(O2)C2CC3CC(C2)CC1C3`, in that order: “Active” and 100%.
Turning to `N=C(N)NC(=O)C[C@H]1CC[C@]2(CC1)OO[C@]1(O2)C2CC3CC(C2)CC1C3`, the outcome with Fasciola hepatica [2] was inactive. Further, the Activity in the assay with Fasciola hepatica [1] is reported as 0%.
Take `O=C(O)C[C@@H]1CCC[C@]2(C1)OOC1(O2)C2CC3CC(C2)CC1C3` (relative stereo): the Activity with Fasciola hepatica [1] is 90%.
For the compound `O=C(O)C[C@H]1CC[C@]2(CC1)OC[C@]1(O2)C2CC3CC(C2)CC1C3`, the outcome in the assay with Fasciola hepatica [2] was inactive. The Activity with Fasciola hepatica [1] came to 0%.
For the compound `NC(=O)C[C@H]1CC[C@]2(CC1)OO[C@]1(O2)C2CC3CC(C2)CC1C3`, in the assay with Fasciola hepatica [2], the result was inactive. Also, the Activity in the assay on Fasciola hepatica [1] stood at 7%.
Turning to `O=C(O)C[C@H]1CC[C@]2(CC1)OO[C@@]1(CCCCC1)O2`, the outcome with Fasciola hepatica [2] was inactive. Moreover, the Activity with Fasciola hepatica [1] turned out to be 0%.
With `O=C(O)[C@H]1CC[C@]2(CC1)OO[C@]1(O2)C2CC3CC(C2)CC1C3`, the Activity with Fasciola hepatica [1] is reported as 52%.
